Published values of several laboratories.
Lines come from different studies, so protocols differ.
Cell line: PC-3
Read-out: cell growth or viability

Compound | technique | time | IC50 [µM]
O=C(/C=C/c1ccc2c(=O)n(CC3CCCC3)cnc2c1)NO | SRB | 48 h | 2.49
COc1c(C)cnc(COc2ccc(NC(=O)Nc3cccc(C(F)(F)F)c3)cc2)c1C | MTT | 72 h | > 100
COc1cc(Nc2nc(CNCc3ccccc3)cc3c(-c4ccccc4)n[nH]c23)cc(OC)c1OC | MTS | 48 h | 4.3
Cc1c(OCC(F)(F)F)ccnc1COc1ccc(NC(=O)Nc2ccc(F)cc2)cc1 | MTT | 72 h | 60.2
Cc1cc(C)cc(COc2cc3c(cc2OCc2cc(C)cc(C)c2)[C@H]2C[C@](O)(Cc4cn(Cc5ccc(S(C)(=O)=O)cc5)nn4)C[C@H](C)N2CC3)c1 | MTT | – | 0.223
C[C@H]1O[C@@H](n2cc(F)c(=O)[nH]c2=O)[C@H](O)[C@@H]1O | CCK-8 | 48 h | > 50
CCn1cnc2ccc(/C=C/C(=O)NO)cc2c1=O | SRB | 48 h | 7.04
COCCCOc1ccnc(COc2ccc(NC(=O)Nc3ccc(F)cc3)cc2)c1C | MTT | 72 h | > 100
CN1CCN(CCn2cccc2/C=N/NC(=O)Nc2cc3c(Nc4ccc(F)c(Cl)c4)ncnc3cc2O[C@H]2CCOC2)CC1 | MTT | 72 h | 1.89
Cc1cc(C)cc(COc2cc3c(cc2OCc2cc(C)cc(C)c2)[C@H]2C[C@](O)(Cc4cn(CCc5ccccc5)nn4)C[C@H](C)N2CC3)c1 | MTT | – | 0.318
COc1ccc(/C=C/c2cc(C)no2)cc1 | MTT | 72 h | > 100
Cc1cc(C)cc(COc2cc3c(cc2OCc2cc(C)cc(C)c2)[C@H]2C[C@](O)(Cc4cn(CC5CCCCC5)nn4)C[C@H](C)N2CC3)c1 | MTT | – | 0.384
COC1=CC(=O)N(C(=O)[C@@H](CCC(Cl)(Cl)Cl)NC(=O)C(C)(C)C)[C@@H]1CCC(Cl)Cl | resazurin | 72 h | 28
CC(C)c1n[nH]c2c(Nc3ccccc3)nc(CNCc3ccccc3)cc12 | MTS | 48 h | 5.8
COc1c(C)cnc(COc2ccc(NC(=O)Nc3ccc(F)cc3)cc2)c1C | MTT | 72 h | 43.3
CCOC(=O)c1cc2cc(Nc3ncnc4cc(OCCCN5CCC(C)CC5)c(OC)cc34)ccc2s1 | MTT | – | > 100
COc1cc2ncnc(Nc3ccc(F)c(Cl)c3)c2cc1NC(=O)N/N=C/CN1CCN(C)CC1 | MTT | 72 h | 5.03
COc1ccnc(COc2ccc(NC(=O)Nc3ccc(F)cc3)cc2)c1OC | MTT | 72 h | 50.1
O=C(N/N=C/c1cccn1CCCN1CCCCC1)Nc1cc2c(Nc3ccc(F)c(Cl)c3)ncnc2cc1O[C@H]1CCOC1 | MTT | 72 h | 0.15
CC(C)C[C@H](NC(=O)[C@H](Cc1ccccc1)NC(=O)c1cnccn1)B(O)O | ATP luminescence | – | 0.012

Compound | technique | time | IC50 [µM]
CCN(CC)C/C=N/NC(=O)Nc1cc2c(Nc3ccc(F)c(Cl)c3)ncnc2cc1O[C@H]1CCOC1 | MTT | 72 h | 0.58
[Cl-].[Cl-].[Cl-].[Fe+3] | resazurin | 72 h | 4800
C/C=C/C(=O)Nc1ccc(Cn2cc(C[C@@]3(O)C[C@@H]4c5cc(OCc6cc(C)cc(C)c6)c(OCc6cc(C)cc(C)c6)cc5CCN4[C@@H](C)C3)nn2)cc1 | MTT | – | 0.364
C[C@H]1[C@@H](O)O[C@@H]2O[C@@]3(C)CC[C@H]4[C@H](C)CC[C@@H]1[C@@]24OO3 | CCK-8 | 48 h | > 50
Cc1cc(C)cc(COc2cc3c(cc2OCc2cc(C)cc(C)c2)[C@H]2C[C@](O)(Cc4cn(Cc5ccc(Cl)c(Cl)c5)nn4)C[C@H](C)N2CC3)c1 | MTT | – | 0.381
COc1ccc(NC(=O)Nc2ccc(OCc3nccc(OC)c3OC)cc2)cc1 | MTT | 72 h | 46.4
CCCCc1ccc2[nH]c(NC(=O)OC)nc2c1 | CCK-8 | 72 h | 0.15
CCN(CC)CCCn1cccc1/C=N/NC(=O)Nc1cc2c(Nc3ccc(F)c(Cl)c3)ncnc2cc1O[C@H]1CCOC1 | MTT | 72 h | 2.24
N=C(Nc1ccccc1)c1cc2c(-c3ccccc3)n[nH]c2c(Nc2ccccc2)n1 | MTS | 48 h | 1.2
CCCCCCCCCc1ccc(C(=O)Nc2cc(C)ccc2C(=O)OC)cc1 | MTT | – | > 120
COc1cc2ncnc(Nc3ccc(F)c(Cl)c3)c2cc1NC(=O)N/N=C/c1cccn1CCN1CCOCC1 | MTT | 72 h | 0.82
Cc1cc(C)cc(COc2cc3c(cc2OCc2cc(C)cc(C)c2)[C@H]2C[C@](O)(Cc4cn(CC56CC7CC(CC(C7)C5)C6)nn4)C[C@H](C)N2CC3)c1 | MTT | – | 0.143
COCCCOc1ccnc(COc2ccc(NC(=O)Nc3ccc(Cl)c(C(F)(F)F)c3)cc2)c1C | MTT | 72 h | > 100
COc1cc2ncnc(Nc3ccc(F)c(Cl)c3)c2cc1NC(=O)N/N=C/c1cccn1CCN1CCCC1 | MTT | 72 h | 1.24
COc1ccnc(COc2ccc(NC(=O)Nc3cc(F)cc(F)c3)cc2)c1OC | MTT | 72 h | > 100
NCc1cc2c(-c3ccccc3)n[nH]c2c(Nc2ccccc2)n1 | MTS | 48 h | 1.6
Cc1cc(C)cc(COc2cc3c(cc2OCc2cc(C)cc(C)c2)[C@H]2C[C@](O)(Cc4cn(Cc5ccc(O)cc5)nn4)C[C@H](C)N2CC3)c1 | MTT | – | 0.79
CN(C)CCn1cccc1/C=N/NC(=O)Nc1cc2c(Nc3ccc(F)c(Cl)c3)ncnc2cc1O[C@H]1CCOC1 | MTT | 72 h | 3.84
Cc1cc(C)cc(COc2cc3c(cc2OCc2cc(C)cc(C)c2)[C@H]2C[C@](O)(Cc4cn(Cc5ccncc5)nn4)C[C@H](C)N2CC3)c1 | MTT | – | 0.167
COc1ccc2c(c1OC)C(=O)O[C@@H]2[C@H]1c2c(c(Br)c3c(c2OC)OCO3)CCN1C | MTT | 48 h | 182
